# Hits are enriched below; roughly 1.8% of the tested compounds scored in any of these assays.
# TPT1 inh: Candida albicans TPT1 enzyme inhibitors, primary screen, biochemical, fluorescence polarization | inhibition, % at 5 µM | 300,000 tested, 0.81% active | tRNA 2'-phosphotransferase TPT1 (Candida albicans SC5314) | recombinant caTPT1, FP RNA substrate dephosphorylation | AID 1962, 2009;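 active = inhibition above the mean of all tested compounds plus 3 SD, set per screening campaign, cut at about 24% in these data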;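 note: plate controls were DMSO alone for no effect and ferristatin control at 100 nM for full effect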
# HNF4A DNA FP: change in binding of human HNF4A to DNA, primary screen, biochemical, fluorescence polarization, FITC-DNA; Hepatocyte nuclear factor 4-alpha (Homo sapiens), P41235; 1 h; activity change, % at 10 µM; 360,000 tested, 0.3% active; in the data active = activity change above about 30%, passing the limit was not always enough
# Target sequence (P41235 whole entry, looked up): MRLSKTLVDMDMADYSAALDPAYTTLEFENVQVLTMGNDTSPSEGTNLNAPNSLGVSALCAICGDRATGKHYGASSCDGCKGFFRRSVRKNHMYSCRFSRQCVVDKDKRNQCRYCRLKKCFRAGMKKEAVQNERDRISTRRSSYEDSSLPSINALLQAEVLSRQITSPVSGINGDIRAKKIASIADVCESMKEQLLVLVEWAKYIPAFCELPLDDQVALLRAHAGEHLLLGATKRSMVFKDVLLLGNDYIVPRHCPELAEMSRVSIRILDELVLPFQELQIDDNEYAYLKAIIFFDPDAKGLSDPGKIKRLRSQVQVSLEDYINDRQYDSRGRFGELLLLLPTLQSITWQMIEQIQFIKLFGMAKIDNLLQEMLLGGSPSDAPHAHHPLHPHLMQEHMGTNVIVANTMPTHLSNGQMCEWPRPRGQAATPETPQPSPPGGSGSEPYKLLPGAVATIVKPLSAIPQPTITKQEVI
# UBC9 SUMO inh: inhibitors of in vitro SUMOylation cascade, primary screen, biochemical, HTRF, uHTS; HTRF SUMOylation assay, SAE1/SAE2 + UBC9; inhibition, % at 35 µM; 290,000 tested, 0.36% active; AID 2006, 2009; in the data active = inhibition above about 50%, passing the limit was not always enough
# Target sequence (P63279 whole entry, looked up): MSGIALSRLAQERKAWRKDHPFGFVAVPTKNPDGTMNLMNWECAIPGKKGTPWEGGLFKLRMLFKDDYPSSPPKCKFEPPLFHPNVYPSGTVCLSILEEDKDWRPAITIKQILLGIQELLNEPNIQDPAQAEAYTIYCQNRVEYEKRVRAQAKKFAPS
# Rpn11 block: Rpn11 (PSMD14) deubiquitinase inhibitors, primary screen, biochemical, fluorescence polarization, uHTS | 360,000 tested, 0.59% active | human 26S proteasome, Ub4-pepOG fluorescence polarization; 20S core pre-blocked with epoxomicin | calls only at 20 µM | AID 588493, 2011;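 active = inhibition at 20 µM, scaled to each plate's controls, above about 33%, limit read from the data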
# CSN inh: inhibitors of CSN-mediated cullin deneddylation, primary screen, biochemical, fluorescence polarization, uHTS; COP9 signalosome complex subunit 5 (Homo sapiens), Q92905; inhibition, % at 12.5 µM; Purified CSN, SCF-Nedd8-OG deneddylation; 360,000 tested, 0.38% active;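 active = pattern-corrected inhibition above about 35%, with an unprinted fluorescence ratio check between 0.5 and 1.5, limit read from the data, passing the limit was not always enough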;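 note: 0% = enzyme with substrate and 100% = substrate without enzyme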
#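 assay system = purified human Csn5 enzyme expressed in HEK293T cells | amount = 0.24 nM enzyme | buffer or medium = Tris/NaCl/DTT buffer, pH 7.5 | reagent = 10 nM SCFSkp2-Nedd8OG | compound = one concentration, 12.5 µM, 0.25% DMSO | times = 90 min reaction at room temperature | signal = FP | read-out basis = % inhibition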
# SENP1 inh: human SENP1 catalytic domain inhibitors, primary screen, biochemical, FRET, uHTS | recombinant SENP1 catalytic domain, CyPet-SUMO1-YPet FRET cleavage | inhibition, % at 10 µM | 360,000 tested, 0.21% active;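 active = inhibition at least 30% at 10 µM, raw YFP signal under a set limit, fluorescence ratio 0.5 to 1.5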;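 note: 0% = enzyme with DMSO and 100% = no enzyme wells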
#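 Test system: hSENP1 catalytic domain, recombinant; Amount: 20 pM final SENP1 enzyme; Medium: Tris pH 8 buffer plus EDTA, NaCl, BME, BSA, NP40, catalase; Schedule: 50 min enzyme reaction, room temperature, light-protected; Technique: FRET fluorescence in CFP and YFP emission channels; Controls: no-enzyme wells low, DMSO-plus-enzyme wells high control.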
# Rpn11 confirm: Rpn11 (PSMD14) deubiquitinase inhibitors, confirmation, biochemical, fluorescence polarization, single concentration | shares compounds with Rpn11 block | purified human 26S proteasome, Ub4-pepOG fluorescence polarization; proteasome pretreated with epoxomicin | inhibition, % at 20 µM | 1,900 tested, 29% active | AID 602318, 2012
# MMP-2 counter: MMP-2 enzyme inhibition, confirmation, counter-screen for RPN11 inhibitor project, biochemical, fluorescence, single concentration; shares compounds with Rpn11 block; recombinant MMP-2, FRET peptide cleavage fluorescence; inhibition, % at 20 µM; 1,900 tested, 4% active; AID 602330, 2012;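 note: human MMP-2 activated beforehand with APMA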
# Thrombin inh: bovine thrombin protease inhibition, confirmation, counter-screen for Rpn11 inhibitor project, biochemical, fluorescence polarization, single concentration; shares compounds with Rpn11 block; bovine thrombin cleavage of Ub4-pepOG; inhibition, % at 20 µM; 1,900 tested, 13% active; AID 602333, 2012;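 active = mean inhibition at least 40% at 20 µM, or signal 3 deviations below plate average, so some actives read negative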;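 note: plate controls were thrombin with DMSO for no effect and buffer wells lacking thrombin for full effect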
# An asterisk follows results filed as active; i = inactive; / = not tested or not shown; + = active, no number. Cut-off read from the data, not from the text of the source, unless noted: active = inhibition above about 40%; inactive = the rest.
SMILES,TPT1 inh,HNF4A DNA FP,UBC9 SUMO inh,Rpn11 block,CSN inh,SENP1 inh,Rpn11 confirm,MMP-2 counter,Thrombin inh
Cc1ccc(C=NNc2ccc([N+](=O)[O-])cn2)cc1,/,-3,/,i,-2,-32,/,/,/
O=C(NCC1CCCO1)C(c1cccs1)N(Cc1cccs1)C(=O)c1ccc(-c2ccccc2)[nH]1 (stereo not given),4,-2,-11,+,-10,-4,14,6,13
COc1ccc(/C=N\Nc2ccccn2)c(OC)c1,/,4,1,i,2,2,/,/,/
COc1cc(C)c(NC(=O)COc2ccc3c(c2)OCO3)cc1C,-5,1,-10,i,0,1,/,/,/
O=C(CN1CCN(c2nc(-c3ccc(Cl)cc3)cs2)CC1)NCc1ccco1,21,7,-6,+,6,-28,44*,78*,23
O=C(Nc1nc(-c2ccc(F)c(F)c2)cs1)Nc1ccc(F)cc1F,1,10,20,+,2,3,79*,-37,-13
COc1cc(/C=C2\SC(=Nc3ccc(O)cc3)NC2=O)cc(OC)c1OC,0,/,25,/,/,/,/,/,/
CCN1/C(=C2\SC(=S)N(Cc3ccccc3)C2=O)Sc2ccccc21,7,33,-8,i,12,-22,/,/,/
CCOc1ccc(C2NC(=O)C(C#N)=C(S)N2c2ccc(C)cc2)cc1OC (stereo not given),1,31*,7,+,1,-6,5,23,-3
CCc1nc2ccccc2c(C(=O)Oc2ccc(C(=O)OC)cc2)c1C,0,1,-18,i,4,2,/,/,/
CCOc1ccc2nc(N3CCCCCC3)sc2c1,1,1,-12,i,4,2,/,/,/
CC1CCC2(CC1)NC(=O)N(CC(=O)Nc1sc3c(c1C(N)=O)CCC3)C2=O (stereo not given),21,-15,36,+,27,-32,9,26,3
CCC(=O)Nc1ccc2c(c1)Cc1cc([N+](=O)[O-])ccc1-2,/,9,/,i,10,-6,/,/,/
Cc1ccc(C(=O)Nc2ccc(F)c(S(=O)(=O)N3CCOCC3)c2)s1,/,-3,/,i,1,0,/,/,/
CCOc1cc(/C=N/n2cnnc2)ccc1OCC(=O)Nc1ccccc1OC,2,5,-21,i,3,4,/,/,/
Cc1ccc(-c2noc(CCC(=O)N3CCCC3)n2)cc1,-2,1,14,i,4,1,/,/,/
O=C(NCCN1CCOCC1)C1CCC(CNS(=O)(=O)c2ccccc2)CC1 (stereo not given),0,3,-3,i,-4,1,/,/,/
CC(C1SC(=S)NC1=O)C1SC(=S)NC1=O (stereo not given),/,4,/,+,38*,-25,42*,24,33
COc1ccc2c(c1)Cc1sc(NC(=O)c3ccco3)nc1-2,-4,1,78,+,24,-4,-5,-31,-9
O=C(NCC1CCCO1)C1CCN(C2CCN(Cc3cccs3)CC2)CC1 (stereo not given),-1,4,18,i,-4,-2,/,/,/
COc1ccc(Cn2nnnc2C(c2cc(OC)ccc2OC)N2CCC(C(N)=O)CC2)cc1 (stereo not given),-1,12,6,+,6,1,-10,2,-11
CCOc1ccc2c(ccc(/C=C/c3cc(C)c4cccnc4c3O)[n+]2C)c1,/,6,/,+,102,3,102*,75*,40
O=S(=O)(Cc1ccccc1)NCC1CCCN(Cc2ccc(F)c(F)c2)C1 (stereo not given),3,2,-14,i,-6,-4,/,/,/
CCCCCCN[C@H]1CCC2C3CC=C4C[C@@H](O)CC[C@]4(C)C3CC[C@@]21C (stereo not given in full),/,-1,/,i,-2,3,/,/,/
O=[N+]([O-])c1ccc(O)c(/C=N/NC2=NS(=O)(=O)c3ccccc32)c1,3,15,-20,+,8,-23,90*,22,30
SMILES,TPT1 inh,HNF4A DNA FP,UBC9 SUMO inh,Rpn11 block,CSN inh,SENP1 inh,Rpn11 confirm,MMP-2 counter,Thrombin inh
CC(=O)Oc1ccc(CCC(C)OC(C)=O)cc1 (stereo not given),-2,1,4,+,5,3,-14,0,-12
O=C(O)c1cn(C2CC2)c2cc(N3CCN(S(=O)(=O)c4ccc5c(c4)OCCO5)CC3)c(F)cc2c1=O,1,3,6,+,1,2,16,-10,14
Cc1ccccc1NC(=O)c1cc(C(=O)c2cc(Cl)ccc2O)cn(-c2ccccc2C)c1=O,12,7,0,+,0,-38,11,-79,-17
c1ccc(-n2nnnc2Sc2ncnc3sc4c(c23)CCCC4)cc1,-4,2,-10,+,1,-1,7,-18,1
CN(C)c1ccc(/C=N/NC(=O)c2nnn(-c3nonc3N)c2COc2ccc(F)cc2)cc1,-2,-5,22,+,5,-39,-15,-38,-22
COc1ccc(C(=O)Nc2cc(C(C)=O)c(C)oc2=O)cc1,-4,1,11,i,-2,-4,/,/,/
COC(=O)[C@H](NC(=O)c1cc([C@@H](NC(=O)OC(C)(C)C)C(C)C)sc1N)C(C)C,/,6,/,/,3,-3,/,/,/
CCN(CC)c1ccc(N)cc1,/,47*,/,+,15,54*,42*,-8,26
O=C1N(Cc2cccc(Cl)c2)C[C@@H]2C[C@@H](c3cccc4cccnc34)N3CCC[C@@]123,8,3,6,+,16,-45,4,-30,6
CC(C)c1ccc(N(CC(=O)N/N=C/c2ccc(OC3CSC3)cc2)S(=O)(=O)c2ccccc2)cc1,-2,-3,1,+,-2,2,-19,-5,-19
CCc1noc(C)c1C(=O)Nc1ccc(C#N)cc1,2,-1,/,i,-1,-1,/,/,/

# Source: PubChem
